Bioassay records: PubChem BioAssay, The Scripps Research Institute Molecular Screening Center
CHO parental Ca = counter-screen: ATP calcium response change in parental CHO cells; parental CHO-K1, ATP-induced calcium, Fluo-8 fluorescence; inhibition, % at 5.6 µM; hit rate 0.63% among 330,000; AID 463079;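 active = inhibition above that plate's mean sample inhibition plus 3 SD, cut at about 26% in these data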
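Material – parental CHO cells · Reagent – ATP stimulus · Compound – single nominal dose of 5.6 µM per compound · Detection – Fluo-8 fluorescence · Read-out basis – percent inhibition of calcium signal · Controls – ATP-challenged DMSO wells low, unchallenged DMSO wells high · Repeats – no replicates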
TAAR1 antagonist = human TAAR1 antagonism. CHO RD-HGA16 TAAR1, Fluo-8 calcium fluorescence, antagonist. hit rate 1.5% among 360,000. inhibition, % at 3 µM. AID 624466. Q96RJ0;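 active = inhibition above a per-plate cutoff, the mean inhibition of test compounds on that plate plus 3 SD, cut at about 49% in these data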
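Test system – hTAAR1-expressing CHO RD-HGA16 cells, Gα16-coupled · Reagent – β-PEA at EC80 concentration, post-compound challenge · Compound dosing – 3 µM, single point · Timing – 140 s kinetic read after compound, 140 s after agonist · Detection – Fluo-8 intracellular calcium dye fluorescence, real-time kinetic reads · Control set – DMSO and EC80 PEA controls · Repeats – n of 1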
OX1R antag-1 = human HCRTR1 antagonism. CHO/OX1R cells, Fluo-8 calcium fluorescence, orexin A. inhibition, % at 5 µM. hit rate 0.43% among 330,000;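 active = inhibition above its plate's threshold, mean inhibition of all tested compounds on the plate plus 3 SD, cut at about 37% in these data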
Target sequence (O43613 whole entry, looked up): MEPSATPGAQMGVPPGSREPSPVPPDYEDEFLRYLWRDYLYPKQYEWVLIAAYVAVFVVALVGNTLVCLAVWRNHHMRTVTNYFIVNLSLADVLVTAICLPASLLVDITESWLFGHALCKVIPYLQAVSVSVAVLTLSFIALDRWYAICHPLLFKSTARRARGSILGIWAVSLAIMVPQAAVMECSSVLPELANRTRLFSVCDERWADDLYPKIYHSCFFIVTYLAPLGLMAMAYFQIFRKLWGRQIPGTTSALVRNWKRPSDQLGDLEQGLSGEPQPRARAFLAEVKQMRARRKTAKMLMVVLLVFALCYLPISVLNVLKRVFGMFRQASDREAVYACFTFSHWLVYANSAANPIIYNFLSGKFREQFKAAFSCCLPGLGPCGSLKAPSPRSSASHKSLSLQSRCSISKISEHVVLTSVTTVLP
OX1R antag-2 = antagonists of human orexin 1 receptor (OX1R). OX1R-expressing cells, FRET antagonist read-out. hit rate 1.8% among 330,000. inhibition, % at 6.6 µM. AID 485270; in the data active = inhibition mostly above about 38%, no sharp cut-off; inactive = mostly below about 40%
TAAR1 ag = human TAAR1 agonism; Q96RJ0; CHO RD-HGA16 TAAR1, Fluo-8 calcium fluorescence; vehicle wells 0%, saturating PEA agonist 100%; activation, % at 3 µM; hit rate 0.99% among 360,000;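 active = activation above the mean activation of all test compounds in the run plus 3 SD, cut at about 38% in these data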
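Assay system: CHO-derived RD-HGA16 cells with stable Gα16 and human TAAR1; timing: 17-24 h seeding, 75 min 37 °C dye, 30 min RT; read-out: % activation from peak over basal fluorescence ratio, DMSO-to-PEA scaled; measured by: kinetic Fluo-8 calcium fluorescence; benchmarks: low control DMSO, high control PEA (EC100); doses: 3 µM single concentration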
A number is an active result; - = inactive; . = no result given. Compounds with a hit are over-represented: about 4% of the library has one in this group of screens.

SMILES	CHO parental Ca	TAAR1 antagonist	OX1R antag-1	OX1R antag-2	TAAR1 ag
O=C(CCS(=O)(=O)c1cccc2nsnc12)N1CC(=O)N(CCc2ccccc2)C(=O)C1	-	-	-	53	-
O=C(Nc1cccc(Cl)c1)NC1CC2CCC(C1)N2Cc1cccs1 (stereo not given)	-	-	-	-	-
CSc1ccccc1OCc1cc(C(=O)N2CCc3c(Cl)cccc3C2)no1	58.2	-	62.3	-	-
O=C(COC(=O)C1CC1)NCc1ccc(Cl)cc1Cl	-	-	-	-	-
O=C(N/N=C/c1ccc([N+](=O)[O-])o1)c1ccncc1	-	-	-	55	-
Nc1nc2ncc(-c3ccsc3)c(N)n2n1	-	-	-	-	-
Cc1nn(-c2ccccc2)c(C)c1NC(=O)COC(=O)c1cc(Br)ccc1O	-	61	-	-	-
COc1cccc(OC)c1NC(=O)CN(C)S(=O)(=O)c1ccc2c(c1)OCCO2	-	-	-	-	-
O=C(O)c1cccc(Nc2ccncc2[N+](=O)[O-])c1	-	-	-	38.5	-
CC1(C)SC(=S)N(/N=C/c2ccccc2)C1N(O)C(=O)Nc1ccc([N+](=O)[O-])cc1 (stereo not given)	-	-	-	-	44
Cc1ccc(S(=O)(=O)N(C)C)cc1NC(=O)COc1ccccc1C(=O)Nc1ccccc1	-	55	-	-	-
C[C@@H]1COC(=O)[C@@H](CC(=O)OC(C)(C)C)C/C=C\C[C@@H](CC(=O)N[C@H](CO)Cc2ccccc2)C(=O)N1	-	-	-	-	-
COC(=O)Cc1nnn2c1[C@H](C)[C@H](c1ccccc1Br)OC[C@@H]2c1ccccc1	.	-	.	.	-
CCc1ccc2cccc3c2c1N=CN3C	-	-	-	-	-
COc1ccc(NC(=O)CCSc2ccc3ccccc3n2)cc1	-	-	-	-	-
CC(C)c1ccccc1-n1c(SCC(=O)N2CCc3ccccc3C2)nc2ccccc2c1=O	-	-	-	73	-
CCCCCc1c(-c2ccc(OC)cc2)ncn1CCc1ccccc1OC	.	61	.	.	-
OCCC1CN(Cc2cn[nH]c2C2CCCCC2)CCN1C1CCCCC1 (stereo not given)	-	-	-	-	-
OCCNc1nc(Nc2ccc(Br)cc2)nc2ccccc12	-	60.4	-	-	65.2
CC(=O)OC[C@]12CC[C@H]3[C@@](C)(CC[C@H]4C(C)(C)CCC[C@]34C)[C@@H]1C[C@H](C1=CC(=O)O[C@H]1OC(C)=O)O2	45.6	.	51.4	-	.
O=[N+]([O-])c1c(NCCCO)cc(N2CCCCCC2)c2nonc12	-	-	-	37	-
COc1ccc(OC)c(/C=N/N2CCN(c3ccc(Cl)cc3)CC2)c1	-	-	-	-	-
Nc1nonc1C(=O)NCCN=Cc1cc(Cc2ccccc2)cc(Br)c1O	62	.	-	-	.
CCOC(=O)CC(=O)CSc1nc(N)c(C#N)c(-c2ccc(Cl)cc2)c1C#N	-	-	-	-	-
COc1cc(/C=C2\C(=N)N3N=C(S(C)(=O)=O)SC3=NC2=O)ccc1OS(=O)(=O)c1ccc(C)cc1	-	-	-	-	-
SMILES	CHO parental Ca	TAAR1 antagonist	OX1R antag-1	OX1R antag-2	TAAR1 ag
O=C(COC(=O)c1cc(S(=O)(=O)N2CCCCC2)ccc1N1CCOCC1)NC1CCS(=O)(=O)C1 (stereo not given)	-	-	-	-	-
Cn1nc(C(=O)Nc2cccc(S(=O)(=O)N3CCCCC3)c2)c2ccccc2c1=O	.	-	.	.	-
Cc1ccc(NC(=O)C2CCCN2C(=O)NC2CCCCC2)cc1 (stereo not given)	-	-	-	-	-
CC1CCC(NC(=O)C(NS(=O)(=O)c2cccc3nsnc23)C(C)C)CC1 (stereo not given)	-	-	-	-	-
COc1ccccc1N(CC(O)Cn1nc(C)cc1C)S(=O)(=O)c1ccccc1 (stereo not given)	-	-	-	47	-
C/C(CCCO)=N/Nc1ccc([N+](=O)[O-])cc1[N+](=O)[O-]	-	-	-	44	-
COc1ccc2c(C#CCCO)c(-c3ccc(S(C)(=O)=O)cc3)sc2c1	-	62	-	-	-
CC(C)(C)OC(=O)CNC(=O)c1[nH]cnc1C(=O)Nc1ccc(CNC(=O)OC(C)(C)C)cc1	-	59	-	-	-
COc1cccc(C(=O)/C=C/Nc2ccc(S(=O)(=O)Nc3ccc(C(C)=O)cc3)cc2)c1	-	-	-	-	-
COc1ccc(NC(=O)Cn2nnc(-c3ccccc3F)n2)cc1	-	-	-	-	-
CCOC(=O)C1CCCN(C(=O)C2c3ccccc3Oc3ccccc32)C1 (stereo not given)	-	-	-	45	-
C/C(N)=C(/C#N)C(=O)CSc1cc(C)c2cc(C)cc(C)c2n1	-	-	-	-	-
CCCSc1nc(N)c(C#N)c(-c2ccc(C)cc2)c1C#N	41	54	-	-	-
C[C@H](CO)N1C[C@H](C)[C@H](CN(C)C(=O)Nc2cccc(F)c2)OCc2cnnn2CCCC1=O	.	-	.	.	-
CCN(CC)C(=O)Cn1c(C)c(/C=C/c2cc[n+](C)cc2)c2ccccc21	-	-	-	72	-
O=S(=O)(c1ccc(C(F)(F)F)cc1)N1CCCc2nc(-c3ccc(F)cc3)ccc21	.	-	.	.	-
O=[N+]([O-])c1cc(Br)c(O)c(C=Nc2ccc(N3CCOCC3)cc2)c1	-	-	-	65.8	-
CCCc1ccc(OCc2ccc(C(=O)N/N=C/c3cccnc3)o2)cc1	.	-	.	.	-
O=C1OC(CN(Cc2ccccc2)Cc2ccccc2)CN1N=Cc1ccc([N+](=O)[O-])o1 (stereo not given)	.	-	.	.	-
O=C(CSc1nnc(-c2ccccc2Cl)n1Cc1ccco1)Nc1ccc2c(c1)OCCO2	-	-	-	71	-
O=C(OCC#CCSc1nnc(-c2ccccc2)o1)c1cccs1	-	-	-	-	-
COc1ccc(-n2nc3ccccc3n2)cc1	-	-	-	-	-
COc1ncnc2c1NC1=C(S2)C(=NCCC(=O)O)CC(C)(C)C1	-	-	-	71.5	-
CCn1cc(C(=O)N2CCN(c3ccc([N+](=O)[O-])cc3)CC2)c(=O)c2ccc(C)nc21	-	-	-	45	-
Cc1ccc(NC(=O)CN2C(=O)NC(C)(c3ccc(Cl)cc3)C2=O)cc1 (stereo not given)	-	-	-	-	41
NC(=O)C1CCCN(Cc2c(C(=O)N3CCc4ccccc4C3)nc3ccc(Cl)cn23)C1 (stereo not given)	-	-	-	-	-
COc1cc(Nc2ccc(C)cc2)c([N+](=O)[O-])nc1[N+](=O)[O-]	-	-	-	-	-
Oc1ccc(-c2csc(-c3ccccc3)n2)cc1O	28	-	-	-	-
COc1cc(/C=C(\C#N)c2nc3ccc(C)cc3[nH]2)cc([N+](=O)[O-])c1O	.	-	.	.	-
Cc1ccccc1CNC(=O)C(=O)Nc1nccs1	-	-	-	-	-
